Key:
[1] = test system: Liver; assay: Biodistribution in liver of rat 9L cells implanted Fischer rat at 15 to 30 uCi, iv after 60 mins by gamma-counter; type: ADME, organism-based; conditions: in vivo, 1 h
Procedure, shortened: (§1)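 Male Fischer 344 rats (125-175 g) implanted intracranially by stereotactic injection of 5 × 10^4 9L gliosarcoma cells. Used 10-12 days after implantation. Tracer given into the tail vein at 15-30 µCi in 0.1-0.3 mL sterile saline. Groups of 4 were sacrificed at 15, 30, 60 and 120 min. Tissues were weighed and gamma-counted against dose standards, and counts decay-corrected to %ID/g (mean ± SD). One-way ANOVA.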

[2] = test system: Liver; assay: Biodistribution in liver of rat 9L cells implanted Fischer rat at 15 to 30 uCi, iv after 120 mins by gamma-counter; type: ADME, organism-based; conditions: in vivo, 2 h; procedure, shortened: as §1
[3] = test system: Pancreas; assay: Biodistribution in pancreas of rat 9L cells implanted Fischer rat at 15 to 30 uCi, iv after 15 mins by gamma-counter; type: ADME, organism-based; conditions: in vivo, 0.25 h; procedure, shortened: as §1
[4] = test system: Pancreas; assay: Biodistribution in pancreas of rat 9L cells implanted Fischer rat at 15 to 30 uCi, iv after 30 mins by gamma-counter; type: ADME, organism-based; conditions: in vivo, 0.5 h; procedure, shortened: as §1
[5] = test system: Pancreas; assay: Biodistribution in pancreas of rat 9L cells implanted Fischer rat at 15 to 30 uCi, iv after 60 mins by gamma-counter; type: ADME, organism-based; conditions: in vivo, 1 h; procedure, shortened: as §1
[6] = test system: Pancreas; assay: Biodistribution in pancreas of rat 9L cells implanted Fischer rat at 15 to 30 uCi, iv after 120 mins by gamma-counter; type: ADME, organism-based; conditions: in vivo, 2 h; procedure, shortened: as §1
[7] = test system: Spleen; assay: Biodistribution in spleen of rat 9L cells implanted Fischer rat at 15 to 30 uCi, iv after 15 mins by gamma-counter; type: ADME, organism-based; conditions: in vivo, 0.25 h; procedure, shortened: as §1
[8] = test system: Spleen; assay: Biodistribution in spleen of rat 9L cells implanted Fischer rat at 15 to 30 uCi, iv after 30 mins by gamma-counter; type: ADME, organism-based; conditions: in vivo, 0.5 h; procedure, shortened: as §1
[9] = test system: Spleen; assay: Biodistribution in spleen of rat 9L cells implanted Fischer rat at 15 to 30 uCi, iv after 60 mins by gamma-counter; type: ADME, organism-based; conditions: in vivo, 1 h; procedure, shortened: as §1
[10] = test system: Spleen; assay: Biodistribution in spleen of rat 9L cells implanted Fischer rat at 15 to 30 uCi, iv after 120 mins by gamma-counter; type: ADME, organism-based; conditions: in vivo, 2 h; procedure, shortened: as §1
[11] = test system: Kidney; assay: Biodistribution in kidney of rat 9L cells implanted Fischer rat at 15 to 30 uCi, iv after 15 mins by gamma-counter; type: ADME, organism-based; conditions: in vivo, 0.25 h; procedure, shortened: as §1
[12] = test system: Kidney; assay: Biodistribution in kidney of rat 9L cells implanted Fischer rat at 15 to 30 uCi, iv after 30 mins by gamma-counter; type: ADME, organism-based; conditions: in vivo, 0.5 h; procedure, shortened: as §1
[13] = test system: Kidney; assay: Biodistribution in kidney of rat 9L cells implanted Fischer rat at 15 to 30 uCi, iv after 60 mins by gamma-counter; type: ADME, organism-based; conditions: in vivo, 1 h; procedure, shortened: as §1
[14] = test system: Kidney; assay: Biodistribution in kidney of rat 9L cells implanted Fischer rat at 15 to 30 uCi, iv after 120 mins by gamma-counter; type: ADME, organism-based; conditions: in vivo, 2 h; procedure, shortened: as §1
[15] = test system: Muscle tissue; assay: Biodistribution in muscle of rat 9L cells implanted Fischer rat at 15 to 30 uCi, iv after 15 mins by gamma-counter; type: ADME, organism-based; conditions: in vivo, 0.25 h; procedure, shortened: as §1
[16] = test system: Muscle tissue; assay: Biodistribution in muscle of rat 9L cells implanted Fischer rat at 15 to 30 uCi, iv after 30 mins by gamma-counter; type: ADME, organism-based; conditions: in vivo, 0.5 h; procedure, shortened: as §1
[17] = test system: Muscle tissue; assay: Biodistribution in muscle of rat 9L cells implanted Fischer rat at 15 to 30 uCi, iv after 60 mins by gamma-counter; type: ADME, organism-based; conditions: in vivo, 1 h; procedure, shortened: as §1
[18] = test system: Muscle tissue; assay: Biodistribution in muscle of rat 9L cells implanted Fischer rat at 15 to 30 uCi, iv after 120 mins by gamma-counter; type: ADME, organism-based; conditions: in vivo, 2 h; procedure, shortened: as §1
[19] = test system: Brain; assay: Biodistribution in brain of rat 9L cells implanted Fischer rat at 15 to 30 uCi, iv after 15 mins by gamma-counter; type: ADME, organism-based; conditions: in vivo, 0.25 h; procedure, shortened: as §1
[20] = test system: Brain; assay: Biodistribution in brain of rat 9L cells implanted Fischer rat at 15 to 30 uCi, iv after 30 mins by gamma-counter; type: ADME, organism-based; conditions: in vivo, 0.5 h; procedure, shortened: as §1
[21] = test system: Brain; assay: Biodistribution in brain of rat 9L cells implanted Fischer rat at 15 to 30 uCi, iv after 60 mins by gamma-counter; type: ADME, organism-based; conditions: in vivo, 1 h; procedure, shortened: as §1
[22] = test system: Brain; assay: Biodistribution in brain of rat 9L cells implanted Fischer rat at 15 to 30 uCi, iv after 120 mins by gamma-counter; type: ADME, organism-based; conditions: in vivo, 2 h; procedure, shortened: as §1
[23] = Biodistribution in tumor of rat 9L cells implanted Fischer rat at 15 to 30 uCi, iv after 15 mins by gamma-counter; type: ADME, organism-based, Neoplasm; conditions: in vivo, 0.25 h; procedure, shortened: as §1
[24] = Biodistribution in tumor of rat 9L cells implanted Fischer rat at 15 to 30 uCi, iv after 30 mins by gamma-counter; type: ADME, organism-based, Neoplasm; conditions: in vivo, 0.5 h; procedure, shortened: as §1
[25] = Biodistribution in tumor of rat 9L cells implanted Fischer rat at 15 to 30 uCi, iv after 60 mins by gamma-counter; type: ADME, organism-based, Neoplasm; conditions: in vivo, 1 h; procedure, shortened: as §1
[26] = Biodistribution in tumor of rat 9L cells implanted Fischer rat at 15 to 30 uCi, iv after 120 mins by gamma-counter; type: ADME, organism-based, Neoplasm; conditions: in vivo, 2 h; procedure, shortened: as §1
[27] = test system: Bone; assay: Biodistribution in bone of rat 9L cells implanted Fischer rat at 15 to 30 uCi, iv after 15 mins by gamma-counter; type: ADME, organism-based, Bone element; conditions: in vivo, 0.25 h; procedure, shortened: as §1

N[C@]1(C(=O)O)C[C@H]([18F])C1
Drug uptake [1]: 0.41 % ID/g | Drug uptake [2]: 0.4 % ID/g | Drug uptake [3]: 2.37 % ID/g | Drug uptake [4]: 3.36 % ID/g | Drug uptake [5]: 2.83 % ID/g | Drug uptake [6]: 2.78 % ID/g | Drug uptake [7]: 0.68 % ID/g | Drug uptake [8]: 0.61 % ID/g | Drug uptake [9]: 0.52 % ID/g | Drug uptake [10]: 0.4 % ID/g | Drug uptake [11]: 0.76 % ID/g | Drug uptake [12]: 0.8 % ID/g | Drug uptake [13]: 0.7 % ID/g | Drug uptake [14]: 0.56 % ID/g | Drug uptake [15]: 0.35 % ID/g | Drug uptake [16]: 0.43 % ID/g | Drug uptake [17]: 0.42 % ID/g | Drug uptake [18]: 0.39 % ID/g | Drug uptake [19]: 0.2 % ID/g | Drug uptake [20]: 0.18 % ID/g | Drug uptake [21]: 0.2 % ID/g | Drug uptake [22]: 0.25 % ID/g | Drug uptake [23]: 1.4 % ID/g | Drug uptake [24]: 2.1 % ID/g | Drug uptake [25]: 1.48 % ID/g | Drug uptake [26]: 1.93 % ID/g | Drug uptake [27]: 0.25 % ID/g

Source: ChEMBL document CHEMBL1152757, “Stereoselective synthesis and biological evaluation of syn-1-amino-3-[18F]fluorocyclobutyl-1-carboxylic acid as a potential positron emission tomography brain tumor imaging agent” (Bioorg Med Chem, 2009)
